Values after ≈ are worked out from the molar mass of the structure shown.

Consider 1 compound from ChEMBL document CHEMBL1124186, “Synthesis and evaluation of tylosin-related macrolides modified at the aldehyde function: a new series of orally effective antibiotics” (1988).

Test [1] deals with Streptococcus pyogenes. Nature of the test: In vivo effective dose against experimental infections in rodent caused by Streptococcus pyogenes C203 when administered orally. It counts as functional. As to conditions: po.
Test [2] relates to Streptococcus pyogenes. Nature of the test: […] effective dose against Streptococcus pyogenes C203 when administered sc. In kind it is functional. In outline: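 Infected mice (S. pyogenes C203) were treated subcutaneously 1 and 5 h postinfection with 0.25 mL of antibiotic in 10% aqueous ethanol, with tartaric acid added when needed to dissolve it. A range of concentrations was given. The value is the ED50 expressed as mg/kg × 2.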

The next test concerns Haemophilus influenzae. Nature of the test: In vitro antimicrobial activity against Haemophilus influenzae. In kind it is functional.
Test [3] has as its system Streptococcus pyogenes. Briefly: […] effective dose against Streptococcus pyogenes C203 when administered orally. It counts as functional. As to conditions: po.
A further test concerns Enterococcus faecium. Briefly: In vitro antimicrobial activity against Streptococcus faecium X66. In kind it is functional, streptococcus fae-cium.
The next test relates to Streptococcus pneumoniae. Briefly: In vitro antimicrobial activity against Streptococcus pneumoniae. It counts as functional.
Test [4] concerns Streptococcus pyogenes. Briefly: In vivo effective dose against experimental infections in rodent caused by Streptococcus pyogenes C203 when administered sc. It counts as functional.
The subject of test [5] is Streptococcus pyogenes. Nature of the test: (§1) In vitro antimicrobial activity against Streptococcus pyogenes C203. It counts as functional.
Test [6] relates to Staphylococcus epidermidis. Nature of the test: In vitro antimicrobial activity against Staphylococcus epidermidis EPI1. It counts as functional.
Test [7] concerns Streptococcus pyogenes. The description is as §1. It counts as functional. This is another data set of the same source.
The subject of the next test is Staphylococcus aureus. Nature of the test: In vitro antimicrobial activity against Staphylococcus aureus X1. It counts as functional.

The term ED50 denotes the dose at which the effect has come halfway, by size or by number of responders. Higher therefore signals a need for a large dose. For `CC[C@H]1OC(=O)C[C@@H](O)[C@H](C)[C@@H](O[C@@H]2O[C@H](C)[C@@H](O[C@H]3C[C@@](C)(O)[C@@H](O)[C@H](C)O3)[C@H](N(C)C)[C@H]2O)[C@@H](CC=O)C[C@@H](C)C(=O)/C=C/C(C)=C/[C@@H]1CO[C@@H]1O[C@H](C)[C@@H](O)[C@@H](O)[C@H]1OC` [MACROCIN], the ED50 with Streptococcus pyogenes [1] was 71 mg/kg; in the test with Streptococcus pyogenes [2] it was below 1.2 mg/kg; with Streptococcus pyogenes [3], above 80 mg/kg; with Streptococcus pyogenes [4], 1.9 mg/kg. The MIC in the test on Haemophilus influenzae is 16 µg/mL (≈ 17.7 µM); with Enterococcus faecium, 2 µg/mL (≈ 2.22 µM); in the test with Streptococcus pneumoniae, 1 µg/mL (≈ 1.11 µM); against Streptococcus pyogenes [5], 0.25 µg/mL (≈ 0.277 µM); in [6], 1 µg/mL (≈ 1.11 µM); against Streptococcus pyogenes [7], 0.25 µg/mL (≈ 0.277 µM). In the test with Staphylococcus aureus, this compound displayed an MIC of 0.5 µg/mL (≈ 0.554 µM).
